For eleven molecules, inhibition, IC50 and Activity results are on record in ChEMBL document CHEMBL2434956, “Investigating the selectivity of metalloenzyme inhibitors” (J Med Chem, 2013).

As a reminder, the inhibition is how much of the control response was suppressed. Usually IC50 stands for the concentration that inhibits the measured activity by half.

For one experiment, the target named is Trypsin (Homo sapiens) (UniProt P07477+P07478+P35030). Briefly: Inhibition of TPCK-treated trypsin (unknown origin) at 10 uM preincubated for 10 mins prior to substrate addition measured for 30 mins by spectrophotometric analysis. Type of experiment: protein assay. The gist of the method: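 Commercial colorimetric kit run per manufacturer; TPCK-treated trypsin (100 mU) in kit buffer, inhibitor at 10 µM; enzyme and inhibitor preincubated 10 min at room temperature before substrate addition.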

Experiment [1] addresses T1, Tyrosinase (Agaricus bisporus) (UniProt O42713).
T1 sequence (whole entry): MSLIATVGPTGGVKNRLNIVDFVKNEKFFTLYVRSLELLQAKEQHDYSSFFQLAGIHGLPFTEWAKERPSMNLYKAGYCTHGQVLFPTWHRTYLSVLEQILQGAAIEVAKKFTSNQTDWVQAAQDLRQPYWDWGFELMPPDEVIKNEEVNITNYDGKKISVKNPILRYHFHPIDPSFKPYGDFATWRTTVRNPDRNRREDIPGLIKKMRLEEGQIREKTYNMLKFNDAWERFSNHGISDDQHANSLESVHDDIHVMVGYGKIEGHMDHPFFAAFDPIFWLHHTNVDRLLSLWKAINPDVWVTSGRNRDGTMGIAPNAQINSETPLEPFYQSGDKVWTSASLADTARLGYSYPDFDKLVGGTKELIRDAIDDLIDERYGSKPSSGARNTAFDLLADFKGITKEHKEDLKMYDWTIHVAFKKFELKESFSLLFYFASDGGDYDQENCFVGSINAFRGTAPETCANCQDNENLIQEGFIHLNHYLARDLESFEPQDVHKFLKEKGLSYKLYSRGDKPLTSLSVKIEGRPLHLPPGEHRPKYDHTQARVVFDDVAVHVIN
Briefly: Inhibition of mushroom tyrosinase assessed as L-DOPA conversion to melanin at 10 uM preincubated for 10 mins prior to substrate addition measured after 10 mins by spectrophotometric analysis. In outline: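 Mushroom tyrosinase (30 U) in 10 mM NaH₂PO₄ pH 6.8 with 10 µM inhibitor, 10 min at room temperature; background A475 taken, L-DOPA (0.5 mM) added, A475 read again after 10 min and background subtracted. No-inhibitor wells set as 100% activity. Triplicate assays, triplicate wells; mean ± SD.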

Experiment [2] has as its target Angiotensin-converting enzyme (Homo sapiens) (UniProt P12821). As to the kind of experiment: Inhibition of human recombinant ACE/CD143 somatic form using Mca-Pro-Leu-Gly-Leu-Dpa-Ala-Arg-NH2.AcOH as substrate at 10 uM preincubated for 10 mins prior to substrate addition measured for 30 mins by spectrophotometric analysis. In outline:
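Human recombinant somatic ACE/CD143 (20 ng) in 50 mM MES pH 6.5 with inhibitor at 10 µM, preincubated 10 min at 37 °C; OmniMMP fluorogenic peptide (4 µM) then added. Fluorescence (ex 320/em 400 nm) read over 30 min. Data normalized to uninhibited enzyme; triplicate assays, each inhibitor in triplicate; mean ± SD.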

In experiment [3] the target is T2, Macrophage metalloelastase (Homo sapiens, UniProt P39900). Briefly: Inhibition of human recombinant MMP-12 using Mca-Pro-Leu-Gly-Leu-Dpa-Ala-Arg-NH2.AcOH as substrate at 10 uM preincubated for 30 mins prior to substrate addition measured for 30 mins by fluorescence assay relative to control. In outline:
(§1)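 Human recombinant MMP-2 (1.16 U) or MMP-12 (0.007 U) in 50 mM HEPES, 10 mM CaCl₂, 0.05% Brij-35, pH 7.5, preincubated with inhibitor 30 min at 37 °C; 4 µM OmniMMP peptide then added. Fluorescence rise (ex 320/em 400 nm) over 30 min, as percent of no-inhibitor wells. Triplicate assays, triplicate wells; mean ± SD.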
Target sequence in this assay (P39900 106-470 limits assumed): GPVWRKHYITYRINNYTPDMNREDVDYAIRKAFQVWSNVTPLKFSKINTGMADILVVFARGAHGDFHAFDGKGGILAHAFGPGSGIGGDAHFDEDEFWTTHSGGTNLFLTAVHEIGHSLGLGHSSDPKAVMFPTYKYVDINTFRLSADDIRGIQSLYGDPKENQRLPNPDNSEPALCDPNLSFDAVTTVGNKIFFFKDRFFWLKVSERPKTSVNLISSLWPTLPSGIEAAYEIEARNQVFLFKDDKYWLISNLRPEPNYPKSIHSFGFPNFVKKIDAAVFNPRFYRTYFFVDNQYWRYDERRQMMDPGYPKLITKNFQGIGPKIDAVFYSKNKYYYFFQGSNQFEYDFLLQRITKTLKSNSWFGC

The target in experiment [4] is T3, 72 kDa type IV collagenase (Homo sapiens, UniProt P08253). Briefly: Inhibition of human recombinant MMP-2 using Mca-Pro-Leu-Gly-Leu-Dpa-Ala-Arg-NH2.AcOH as substrate at 10 uM preincubated for 30 mins prior to substrate addition measured for 30 mins by fluorescence assay relative to control. In outline: as §1
Target sequence in this assay (P08253 110-660 limits assumed): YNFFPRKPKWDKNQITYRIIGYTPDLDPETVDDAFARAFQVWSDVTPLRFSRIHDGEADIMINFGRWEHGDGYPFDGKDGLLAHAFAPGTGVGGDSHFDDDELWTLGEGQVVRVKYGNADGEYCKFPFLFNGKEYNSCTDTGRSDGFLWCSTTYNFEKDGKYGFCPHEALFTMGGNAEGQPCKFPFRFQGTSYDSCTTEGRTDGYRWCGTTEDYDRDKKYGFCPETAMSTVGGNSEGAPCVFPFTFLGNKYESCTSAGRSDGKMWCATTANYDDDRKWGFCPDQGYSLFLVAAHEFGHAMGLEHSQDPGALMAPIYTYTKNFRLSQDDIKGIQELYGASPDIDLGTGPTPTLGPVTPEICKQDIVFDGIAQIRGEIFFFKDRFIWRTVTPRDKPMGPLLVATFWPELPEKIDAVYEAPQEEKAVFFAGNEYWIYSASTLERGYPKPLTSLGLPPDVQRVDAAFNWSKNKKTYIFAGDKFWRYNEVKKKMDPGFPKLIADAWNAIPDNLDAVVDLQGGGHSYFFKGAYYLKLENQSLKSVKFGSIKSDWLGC
A short description of experiment [5]: Inhibition of MMP (unknown origin). Set-up: species or system Homo sapiens.
The target in experiment [6] is Histone deacetylase 2 (Homo sapiens) (UniProt Q92769). The conditions noted are these: at 10 µM.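 Also: fluorescence readout of HDAC2 deacetylase activity, compound preincubated with HDAC2 5 min before substrate, signal read after 30 min.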
For another experiment, the species on record is Homo sapiens. Briefly: Binding affinity to ferritin (unknown origin) assessed as removal of ferric ion at 1 mM measured for 1 hr by UV-vis spectrophotometric analysis.
In experiment [7] the target is T2, Macrophage metalloelastase. As to the kind of experiment: Inhibition of human recombinant MMP-12 using Mca-Pro-Leu-Gly-Leu-Dpa-Ala-Arg-NH2.AcOH as substrate preincubated for 30 mins prior to substrate addition measured for 30 mins by fluorescence assay. The gist of the method: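 Human recombinant MMP-12 (0.007 U) was preincubated with inhibitor at 37 °C for 30 min in 50 mM HEPES, 10 mM CaCl₂, 0.05% Brij-35, pH 7.5. OmniMMP substrate was then added, and fluorescence (ex 320/em 400 nm) was followed for 30 min. Activity is the fluorescence increase relative to no-inhibitor wells (set to 100%). Triplicate assays, each with triplicate inhibitor wells; mean ± SD.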
Target sequence in this assay (P39900 whole entry): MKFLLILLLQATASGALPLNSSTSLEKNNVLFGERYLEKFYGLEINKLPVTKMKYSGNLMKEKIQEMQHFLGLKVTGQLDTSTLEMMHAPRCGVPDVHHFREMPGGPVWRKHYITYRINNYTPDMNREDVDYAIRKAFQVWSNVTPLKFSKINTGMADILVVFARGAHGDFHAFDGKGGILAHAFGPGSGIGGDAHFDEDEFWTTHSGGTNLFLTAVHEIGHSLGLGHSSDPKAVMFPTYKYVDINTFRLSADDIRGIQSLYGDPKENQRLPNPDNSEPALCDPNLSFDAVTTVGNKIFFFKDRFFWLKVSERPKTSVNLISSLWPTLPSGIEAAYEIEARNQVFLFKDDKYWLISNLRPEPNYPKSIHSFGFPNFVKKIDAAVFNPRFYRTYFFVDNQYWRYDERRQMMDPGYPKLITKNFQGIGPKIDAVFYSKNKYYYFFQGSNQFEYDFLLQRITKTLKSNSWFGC

Experiment [8] deals with Matrix metalloproteinase-9 (Homo sapiens, UniProt P14780). As to the kind of experiment: Inhibition of MMP-9 (unknown origin).
Experiment [9] deals with T3, 72 kDa type IV collagenase. Briefly: Inhibition of human recombinant MMP-2 using Mca-Pro-Leu-Gly-Leu-Dpa-Ala-Arg-NH2.AcOH as substrate preincubated for 30 mins prior to substrate addition measured for 30 mins by fluorescence assay. The gist of the method:
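Human recombinant MMP-2 (1.16 U) in 50 mM HEPES, 10 mM CaCl₂, 0.05% Brij-35, pH 7.5, is preincubated with inhibitor at 37 °C for 30 min. 4 µM OmniMMP substrate then starts the reaction. Fluorescence (ex 320/em 400 nm) is followed for 30 min. Activity is the fluorescence increase relative to no-inhibitor wells, as a percentage. Three assays, each in triplicate; mean ± SD.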
Target sequence in this assay (P08253 whole entry): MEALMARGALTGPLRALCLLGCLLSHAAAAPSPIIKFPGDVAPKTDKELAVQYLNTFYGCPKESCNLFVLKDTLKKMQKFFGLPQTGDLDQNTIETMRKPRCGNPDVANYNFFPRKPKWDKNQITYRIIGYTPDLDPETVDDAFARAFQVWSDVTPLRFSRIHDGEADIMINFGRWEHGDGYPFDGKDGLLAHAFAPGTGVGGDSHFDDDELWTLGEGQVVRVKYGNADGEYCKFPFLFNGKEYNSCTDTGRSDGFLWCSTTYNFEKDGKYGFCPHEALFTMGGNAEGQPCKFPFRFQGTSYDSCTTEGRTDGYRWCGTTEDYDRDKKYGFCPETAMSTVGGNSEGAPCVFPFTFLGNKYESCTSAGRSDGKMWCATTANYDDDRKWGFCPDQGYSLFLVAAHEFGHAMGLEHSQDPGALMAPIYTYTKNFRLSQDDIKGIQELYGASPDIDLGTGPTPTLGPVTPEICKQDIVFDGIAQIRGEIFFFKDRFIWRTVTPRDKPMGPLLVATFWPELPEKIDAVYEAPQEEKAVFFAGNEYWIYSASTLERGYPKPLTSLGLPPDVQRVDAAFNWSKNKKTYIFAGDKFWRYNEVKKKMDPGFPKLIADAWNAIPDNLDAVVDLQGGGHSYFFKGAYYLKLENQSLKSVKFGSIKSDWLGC

The structures appear in SMILES notation. Calls of active or inactive are those of the source. The rule behind the calls is not given here. Where only a bound is given, the exact number is not on record here.

Chain of Angiotensin-converting enzyme (Homo sapiens) (P12821 whole entry): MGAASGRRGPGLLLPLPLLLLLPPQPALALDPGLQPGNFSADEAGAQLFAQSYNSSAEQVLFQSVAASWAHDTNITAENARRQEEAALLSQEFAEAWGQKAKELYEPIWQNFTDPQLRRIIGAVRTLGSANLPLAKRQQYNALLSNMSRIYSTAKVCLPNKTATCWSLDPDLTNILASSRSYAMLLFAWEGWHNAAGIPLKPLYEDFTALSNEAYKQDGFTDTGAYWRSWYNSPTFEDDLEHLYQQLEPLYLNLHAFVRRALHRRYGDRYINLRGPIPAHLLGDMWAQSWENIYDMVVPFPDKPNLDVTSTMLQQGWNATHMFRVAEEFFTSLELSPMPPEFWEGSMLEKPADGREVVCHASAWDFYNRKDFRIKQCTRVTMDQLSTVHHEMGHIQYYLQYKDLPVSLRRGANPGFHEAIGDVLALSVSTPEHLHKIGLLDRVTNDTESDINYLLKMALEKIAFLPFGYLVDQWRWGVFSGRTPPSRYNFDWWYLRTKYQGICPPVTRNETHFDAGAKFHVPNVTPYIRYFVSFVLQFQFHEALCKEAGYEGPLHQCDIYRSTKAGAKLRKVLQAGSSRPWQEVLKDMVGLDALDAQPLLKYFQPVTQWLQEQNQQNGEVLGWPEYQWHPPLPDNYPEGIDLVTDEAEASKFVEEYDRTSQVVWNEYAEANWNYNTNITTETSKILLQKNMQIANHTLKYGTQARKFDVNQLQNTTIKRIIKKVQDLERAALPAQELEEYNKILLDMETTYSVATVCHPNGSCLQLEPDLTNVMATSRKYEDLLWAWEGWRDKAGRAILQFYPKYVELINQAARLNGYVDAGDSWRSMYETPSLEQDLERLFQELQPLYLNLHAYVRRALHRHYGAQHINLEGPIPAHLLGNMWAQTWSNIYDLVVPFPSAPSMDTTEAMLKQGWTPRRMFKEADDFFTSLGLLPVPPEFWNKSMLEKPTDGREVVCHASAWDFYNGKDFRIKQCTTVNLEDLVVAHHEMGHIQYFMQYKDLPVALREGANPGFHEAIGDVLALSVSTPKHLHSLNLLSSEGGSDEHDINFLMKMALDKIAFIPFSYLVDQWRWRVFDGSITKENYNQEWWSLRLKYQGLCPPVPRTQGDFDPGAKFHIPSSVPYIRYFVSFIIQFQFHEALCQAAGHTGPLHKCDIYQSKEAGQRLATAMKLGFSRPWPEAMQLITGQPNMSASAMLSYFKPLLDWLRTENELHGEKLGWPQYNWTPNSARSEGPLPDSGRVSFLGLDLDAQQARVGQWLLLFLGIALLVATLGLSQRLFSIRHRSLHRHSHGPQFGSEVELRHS
Chain of Histone deacetylase 2 (Homo sapiens) (Q92769 whole entry): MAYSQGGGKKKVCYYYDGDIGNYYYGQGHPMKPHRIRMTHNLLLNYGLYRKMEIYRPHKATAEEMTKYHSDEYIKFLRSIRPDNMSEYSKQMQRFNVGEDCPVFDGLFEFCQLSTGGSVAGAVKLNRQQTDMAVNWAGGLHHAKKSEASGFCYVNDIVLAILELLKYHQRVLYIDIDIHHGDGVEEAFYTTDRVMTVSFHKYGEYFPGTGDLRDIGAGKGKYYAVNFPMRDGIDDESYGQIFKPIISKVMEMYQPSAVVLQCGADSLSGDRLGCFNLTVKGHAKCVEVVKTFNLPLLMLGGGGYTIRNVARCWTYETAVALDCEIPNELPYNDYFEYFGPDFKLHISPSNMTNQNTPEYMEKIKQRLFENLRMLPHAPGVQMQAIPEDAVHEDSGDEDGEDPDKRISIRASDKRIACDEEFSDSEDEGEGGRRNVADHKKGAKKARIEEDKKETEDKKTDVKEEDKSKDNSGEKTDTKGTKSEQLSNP
Chain of Matrix metalloproteinase-9 (P14780 whole entry): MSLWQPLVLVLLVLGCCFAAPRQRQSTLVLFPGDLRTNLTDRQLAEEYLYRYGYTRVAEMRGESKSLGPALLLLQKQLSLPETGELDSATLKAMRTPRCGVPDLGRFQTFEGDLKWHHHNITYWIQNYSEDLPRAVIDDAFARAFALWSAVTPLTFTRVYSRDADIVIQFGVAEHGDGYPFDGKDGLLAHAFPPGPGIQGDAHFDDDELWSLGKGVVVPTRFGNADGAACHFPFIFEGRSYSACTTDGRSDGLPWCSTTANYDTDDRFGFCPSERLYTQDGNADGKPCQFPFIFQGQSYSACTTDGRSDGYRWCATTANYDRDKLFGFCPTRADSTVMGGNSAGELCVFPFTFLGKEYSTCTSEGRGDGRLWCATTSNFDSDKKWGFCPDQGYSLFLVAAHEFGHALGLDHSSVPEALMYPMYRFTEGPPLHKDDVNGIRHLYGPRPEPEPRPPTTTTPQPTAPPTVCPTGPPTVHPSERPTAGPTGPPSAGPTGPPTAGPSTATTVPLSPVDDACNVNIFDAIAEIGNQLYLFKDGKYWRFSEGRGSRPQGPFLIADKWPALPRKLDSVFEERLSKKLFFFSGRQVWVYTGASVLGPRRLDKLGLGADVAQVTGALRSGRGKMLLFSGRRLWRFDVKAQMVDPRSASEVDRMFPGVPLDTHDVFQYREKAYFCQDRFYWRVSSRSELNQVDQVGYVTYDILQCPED

On to `COc1ccc(S(=O)(=O)N(Cc2cccnc2)[C@@H](C(=O)NO)C(C)C)cc1` [CGS-27023A], for which the inhibition entry (at Trypsin (Homo sapiens); in experiment [1]; in experiment [6]) was “inactive” throughout. In experiment [2], the inhibition entry is “Active”. The inhibition in experiment [3] and in experiment [4] was 95% throughout. The molecule further came in with an IC50 in experiment [5] of 8 nM.
As to `O=C(/C=C/c1ccc(Cl)cc1Cl)NO`, the inhibition entry (at Trypsin (Homo sapiens); in experiment [1]) was “inactive” each time. For the same molecule, the inhibition in [3] and in experiment [4] was below 25% throughout. In addition, the inhibition result in [6] was “Active”.
`C[C@H](CS)C(=O)N1CCC[C@H]1C(=O)O`: the inhibition entry (at Trypsin (Homo sapiens); in experiment [1]; in experiment [6]) was “inactive” throughout. Also, the inhibition result in experiment [3] is “Active”. In experiment [4], the inhibition is below 10%.
Take `CC(=O)N(O)CCCCCNC(=O)CCC(=O)N(O)CCCCCNC(=O)CCC(=O)N(O)CCCCCN`: the result in the experiment filed under Homo sapiens was Active. For the same molecule, the inhibition entry (on Trypsin (Homo sapiens); in experiment [1]; in experiment [6]) was “inactive” each time. Besides, the inhibition entry in experiment [3] and in experiment [4] was “Active” each time.
`Cc1nc(C(=O)NCc2ccc(F)cc2)c(O)c(=O)[nH]1`: the inhibition result (on Trypsin (Homo sapiens); in experiment [1]; in [6]) was “inactive” throughout. Further, in [3], the inhibition result was “Active”. Moreover, the inhibition in experiment [4] worked out at 50%.
For `O=C(CCCCCCC(=O)Nc1ccccc1)NO`, the inhibition result (on Trypsin (Homo sapiens); in experiment [1]) was “inactive” in each case. Also, the inhibition entry in experiment [2] was “Active”. The inhibition in [3] and in experiment [4] was below 25% each time.
`CC(=O)Nc1nnc(S(N)(=O)=O)s1`: the inhibition entry (at Trypsin (Homo sapiens); in [1]; in experiment [6]) was “inactive” throughout. Besides, the inhibition entry in experiment [3] and in [4] was “Active” in each case.
For the molecule `CC(c1cc2ccccc2s1)N(O)C(N)=O` (centres undefined), the inhibition entry (on Trypsin (Homo sapiens); in [1]; in experiment [6]) was “inactive” throughout. In addition, the inhibition result in experiment [3] and in experiment [4] was “Active” throughout.
For the molecule `CC(/C=C/C(=O)NO)=C\[C@@H](C)C(=O)c1ccc(N(C)C)cc1`, in experiment [6], the inhibition entry is “Active”.
For the molecule `O=C(NCc1ccc(-c2ccccc2)cc1)c1cccc(=O)n1O`, the inhibition result (on Trypsin (Homo sapiens); in experiment [1]; in experiment [6]) was “inactive” in each case. The inhibition result in [2] is “Active”. Moreover, the inhibition was 100% in experiment [3] and 80% in experiment [4]. Moreover, in experiment [7], the IC50 amounted to 18 nM.
Turning to `O=C(O)[C@H](Cc1ccccc1)NS(=O)(=O)c1ccc(-c2ccccc2)cc1`, the inhibition result (at Trypsin (Homo sapiens); in experiment [1]; in experiment [2]; in experiment [6]) was “inactive” in each case. The inhibition result in [3] and in experiment [4] was “Active” each time. Besides, the IC50 in experiment [8] worked out at 310 nM; in [9], 240 nM.
